Laboratory results published in article PMC3422576 (Science translational medicine, 2010).
One block for each compound: values may come before it.

Columns and labels:
[1] = tested on: Ptch+/−p53−/− medulloblastoma tumors; assay: Ptch+/−p53−/− medulloblastoma allograft efficacy study in nude mice; format: in vivo, mouse
Mouse Smo L225R = Mouse Smo L225R (Mus musculus, UniProt P56726, L225R); format: cell-based
In short: (§1)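 C3H10T1/2 cells transiently co-transfected with HA-tagged mouse Smo (wild-type or point mutant, in pcDNA3.1), a Gli-luciferase reporter and TK-driven renilla luciferase. Serial dilutions of test compound (0.001 to 10 μM final) added 24 h post-transfection. Firefly and renilla luciferase read by dual-luciferase assay after a further 24 h. Percent inhibition calculated relative to DMSO control.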

Mouse Smo Wild-type = Mouse Smo Wild-type (Mus musculus, UniProt P56726); format: cell-based
Mouse Smo Wild-type, sequence (P56726 33-793): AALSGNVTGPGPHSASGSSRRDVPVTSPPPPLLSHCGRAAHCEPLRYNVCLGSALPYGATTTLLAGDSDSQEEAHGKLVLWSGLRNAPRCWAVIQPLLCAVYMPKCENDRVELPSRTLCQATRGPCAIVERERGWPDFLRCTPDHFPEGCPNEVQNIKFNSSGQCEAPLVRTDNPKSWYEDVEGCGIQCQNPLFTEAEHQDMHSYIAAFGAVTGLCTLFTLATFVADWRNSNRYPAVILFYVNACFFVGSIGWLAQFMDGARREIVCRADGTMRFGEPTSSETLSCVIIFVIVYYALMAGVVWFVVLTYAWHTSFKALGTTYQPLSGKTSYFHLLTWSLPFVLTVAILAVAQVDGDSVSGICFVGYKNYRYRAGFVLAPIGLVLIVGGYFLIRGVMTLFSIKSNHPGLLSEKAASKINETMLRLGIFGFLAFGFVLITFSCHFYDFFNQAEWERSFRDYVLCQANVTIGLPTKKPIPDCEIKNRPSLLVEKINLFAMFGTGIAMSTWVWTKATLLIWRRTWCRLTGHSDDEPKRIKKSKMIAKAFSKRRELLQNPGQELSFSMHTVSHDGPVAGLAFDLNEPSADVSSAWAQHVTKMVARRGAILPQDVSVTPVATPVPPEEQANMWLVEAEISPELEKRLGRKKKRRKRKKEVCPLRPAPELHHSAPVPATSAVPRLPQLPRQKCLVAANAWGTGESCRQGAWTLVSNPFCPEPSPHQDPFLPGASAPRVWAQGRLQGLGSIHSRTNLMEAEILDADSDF
In short: as §1

human Smo = human Smo (Homo sapiens, UniProt Q99835); assay: Smo Agonist 1.5 displacement assay, human Smo; format: binding
human Smo, sequence (Q99835 28-787): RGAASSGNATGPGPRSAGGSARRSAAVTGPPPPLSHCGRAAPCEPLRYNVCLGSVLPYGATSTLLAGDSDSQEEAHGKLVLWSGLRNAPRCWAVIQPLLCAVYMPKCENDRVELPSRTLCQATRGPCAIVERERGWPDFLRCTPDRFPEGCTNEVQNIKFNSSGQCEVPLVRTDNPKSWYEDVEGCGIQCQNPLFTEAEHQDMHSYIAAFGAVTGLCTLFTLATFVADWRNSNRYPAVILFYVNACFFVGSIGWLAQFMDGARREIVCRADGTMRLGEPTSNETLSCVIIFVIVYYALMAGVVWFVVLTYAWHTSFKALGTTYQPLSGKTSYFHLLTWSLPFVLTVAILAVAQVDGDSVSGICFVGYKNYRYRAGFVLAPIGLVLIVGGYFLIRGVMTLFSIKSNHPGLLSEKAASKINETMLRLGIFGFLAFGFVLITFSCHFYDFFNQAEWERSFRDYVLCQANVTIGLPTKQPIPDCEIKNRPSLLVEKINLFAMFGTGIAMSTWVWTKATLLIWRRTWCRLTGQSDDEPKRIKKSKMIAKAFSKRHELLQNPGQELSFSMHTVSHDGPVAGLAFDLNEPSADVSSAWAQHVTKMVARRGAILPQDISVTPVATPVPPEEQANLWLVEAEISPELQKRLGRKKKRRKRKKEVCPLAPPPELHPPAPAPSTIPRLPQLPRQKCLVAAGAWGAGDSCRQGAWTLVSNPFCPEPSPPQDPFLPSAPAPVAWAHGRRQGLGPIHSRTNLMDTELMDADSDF

Mouse Smo D388N = Mouse Smo D388N (Mus musculus, UniProt P56726, D388N); format: cell-based
Mouse Smo D388N, sequence (P56726 33-793 D388N): as the sequence (P56726 33-793) above, with D356N counted along it
In short: as §1

[2] = tested on: Ptch+/−Hic+/− medulloblastoma tumors; assay: Ptch+/−Hic+/− medulloblastoma allograft efficacy study in nude mice; format: in vivo, mouse
Mouse Smo N223D = Mouse Smo N223D (Mus musculus, UniProt P56726, N223D); format: cell-based
Mouse Smo N223D, sequence (P56726 33-793 N223D): as the sequence (P56726 33-793) above, with N191D counted along it
In short: as §1

Mouse Smo S391N = Mouse Smo S391N (Mus musculus, UniProt P56726, S391N); format: cell-based
Mouse Smo S391N, sequence (P56726 33-793 S391N): as the sequence (P56726 33-793) above, with S359N counted along it
In short: as §1

mouse Smo = mouse Smo (Mus musculus, UniProt P56726); assay: Smo Agonist 1.5 displacement assay, mouse Smo; format: binding
mouse Smo, sequence (P56726 33-793): as the sequence (P56726 33-793) above

[3] = tested on: Gli1, Ptch1, Ptch2 and CyclinD1 mRNA; assay: Hh target gene mRNA in Ptch+/−Hic1+/− medulloblastoma allografts in nude mice; format: in vivo, mouse; conditions: Ptch+/−Hic1+/− allograft, oral, initial treatment
Gli1 mRNA = Gli1 mRNA in Ptch+/−p53−/− medulloblastoma allografts in nude mice; format: in vivo, mouse; conditions: oral, 20 mg/kg/day qd
Mouse Smo G457S = Mouse Smo G457S (Mus musculus, UniProt P56726, G457S); format: cell-based
Mouse Smo G457S, sequence (P56726 33-793 G457S): as the sequence (P56726 33-793) above, with G425S counted along it
In short: as §1

resistant tumor cells = assay: Ex-vivo medulloblastoma proliferation assay; format: cell-based, mouse; conditions: cells freshly isolated from resistant tumors

Mouse Smo L225R, sequence (P56726 33-793 L225R): as the sequence (P56726 33-793) above, with L193R counted along it

Compound: Nc1cc(C(F)(F)F)c(-c2cc(N3CCOCC3)nc(N3CCOCC3)n2)cn1 [NVP-BKM120, reference compound]
tumor growth inhibition in established NVP-LDE225 resistant tumors ([1]; treatment of established NVP-LDE225 resistant tumors, data not shown): modest but not statistically significant tumor growth inhibition

IC50 (Mouse Smo L225R): > 10000 nM
IC50 (Mouse Smo Wild-type): 6 nM
IC50 (human Smo): 11 nM
IC50 (Mouse Smo D388N): > 10000 nM
IC50 (Mouse Smo N223D): > 10000 nM
IC50 (Mouse Smo S391N): > 10000 nM
IC50 (mouse Smo): 12 nM
IC50 (Mouse Smo G457S): 400 nM
Compound: Cc1c(C(=O)Nc2ccc(N3C[C@@H](C)O[C@@H](C)C3)nc2)cccc1-c1ccc(OC(F)(F)F)cc1 [NVP-LDE225]
tumor growth ([1]; 10 mg/kg/day, Ptch+/−p53−/− allograft): partial growth inhibition
tumor response during initial treatment ([2]; Ptch+/−Hic1+/− allograft, oral): tumor regression
number of complete regressions ([2]; Ptch+/−Hic+/− allograft, after 61 days of treatment, n=8, NVP-LDE225 80 mg/kg/day qd, NVP-BEZ235 40 mg/kg/day qd): 1
Gli1, Ptch1, Ptch2 and CyclinD1 mRNA expression in tumors [3]: Pronounced inhibition
expression of Hh pathway target gene Gli1 in tumors (Gli1 mRNA): completely suppressed

Compound: HhAntag
growth of resistant tumor cells upon exposure (resistant tumor cells): largely unaffected
